# Measurements reported in ChEMBL document CHEMBL4145683, “Total Synthesis and Structure-Activity Relationships Study of Odilorhabdins, a New Class of Peptides Showing Potent Antibacterial Activity” (J Med Chem, 2018).
# pIC50: −log10 of the molar value. Positions of bridges follow the written chain, without caps; N, C: chain ends. Non-standard residues stand in square brackets, D forms with d. Residues, ends and D or L forms follow the SMILES beside them. *: point of attachment. Dab(3S-OH) = NC[C@H](O)[C@H](N)C(=O)O; ΔZArg = N=C(N)NCC/C=C(\N)C(=O)O; dOrn = NCCC[C@@H](N)C(=O)O; X1 = CC[C@H](C)CCCCC(=O)*; Dab = NCC[C@H](N)C(=O)O; NH(CH2)4NH2 = NCCCCN*
# Columns and labels:
# [1] = test system: Klebsiella pneumoniae; experiment: Antimicrobial activity against Klebsiella pneumoniae NCTC 13443 by broth microdilution method; format: functional
# In short: (§1)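 Broth microdilution MIC per CLSI M07-A10, with inoculum prepared by direct colony suspension. Reference strains were from ATCC and NCTC.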
# [2] = test system: Klebsiella pneumoniae; experiment: Antimicrobial activity against Klebsiella pneumoniae NCTC 13438 by broth microdilution method; format: functional; in short: as §1
# [3] = Inhibition of mammalian protein synthesis in rabbit reticulocyte lysate system incubated for 1 hr by mammalian cell-free transcription-translation assay; parameters: species or system Oryctolagus cuniculus
# [4] = test system: Klebsiella pneumoniae; experiment: Antimicrobial activity against Klebsiella pneumoniae ATCC BAA-2472 by broth microdilution method; format: functional; in short: as §1
# [5] = test system: Klebsiella pneumoniae; experiment: Antimicrobial activity against Klebsiella pneumoniae ATCC BAA-2146 by broth microdilution method; format: functional; in short: as §1
# [6] = test system: Escherichia coli; experiment: Antimicrobial activity against Escherichia coli ATCC BAA-2340 by broth microdilution method; format: functional; in short: as §1
# [7] = test system: Klebsiella pneumoniae; experiment: Antimicrobial activity against Klebsiella pneumoniae NCTC 13442 by broth microdilution method; format: functional
# In short: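 CLSI broth microdilution with direct colony suspension inoculum, per CLSI M07-A10. Reference strain taken from the NCTC collection.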
# [8] = test system: Escherichia coli; experiment: Antimicrobial activity against Escherichia coli ATCC BAA-2452 by broth microdilution method; format: functional; in short: as §1
# [9] = test system: Escherichia coli; experiment: Antimicrobial activity against Escherichia coli ATCC BAA-2469 by broth microdilution method; format: functional; in short: as §1
# [10] = test system: mammalian protein synthesis; experiment: Selectivity index, ratio of IC50 for inhibition of mammalian protein synthesis in rabbit reticulocyte lysate system incubated for 1 hr by mammalian cell-free transcription-translation assay to IC50 for Inhibition of bacterial protein synthesis in cell-free Escherichia coli; format: toxicity
# [11] = test system: Klebsiella pneumoniae; experiment: Antimicrobial activity against Klebsiella pneumoniae ATCC BAA-2473 by broth microdilution method; format: functional; in short: as §1
# [12] = test system: Escherichia coli; experiment: Inhibition of bacterial protein synthesis in cell-free Escherichia coli incubated for 1 hr and measured for every 20 mins by bacterial cell-free transcription-translation assay; format: functional; conditions: Escherichia coli
# In short: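 E. coli cell-free coupled transcription-translation used a GFP gene in pEXP5-CT as template, started with 1 μg plasmid in 50 μL reactions. Feed buffer was added at 30 min, with incubation at 30 °C. Fluorescence (ex 475/em 520 nm) was read every 20 min. IC50 was taken at 1 h after feed addition from a four-parameter log(inhibitor)–response fit. Duplicates.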
# [13] = test system: Klebsiella pneumoniae; experiment: Antimicrobial activity against Klebsiella pneumoniae ATCC 43816 by broth microdilution method; format: functional; in short: as §1
# [14] = test system: Escherichia coli; experiment: microbe, parasite or virus in culture; conditions: ATCC 25922
# [15] = test system: Klebsiella pneumoniae; experiment: Antimicrobial activity against Klebsiella pneumoniae ATCC 13883 by broth microdilution method; format: functional; in short: as §1
# [16] = test system: Klebsiella pneumoniae; experiment: Antimicrobial activity against Klebsiella pneumoniae NCTC 13439 by broth microdilution method; format: functional; in short: as §1
# [17] = test system: Enterobacter cloacae; experiment: Antimicrobial activity against Enterobacter cloacae ATCC BAA-2468 by broth microdilution method; format: functional
# [18] = test system: Klebsiella pneumoniae; experiment: Antimicrobial activity against Klebsiella pneumoniae ATCC BAA-1905 by broth microdilution method; format: functional; in short: as §1
# [19] = test system: Klebsiella pneumoniae; experiment: Antimicrobial activity against Klebsiella pneumoniae ATCC BAA-1904 by broth microdilution method; format: functional; in short: as §1
# [20] = Klebsiella pneumoniae, ATCC 43816, read-out: MIC
Compound,MIC [1],MIC [2],pIC50 [3],MIC [4],MIC [5],MIC [6],MIC [7],MIC [8],MIC [9],selectivity ratio at 1 h [10],MIC [11],pIC50 [12],"MIC [13, 20]",MIC [14],MIC [15],MIC [16],MIC [17],MIC [18],MIC [19],MIC [13]
C[C@H](NC(=O)[C@@H](NC(=O)[C@@H](N)CCCCN)[C@@H](O)CN)C(=O)NCC(=O)N[C@H](CCCN)C(=O)N1CCC[C@H]1C(=O)N[C@@H](Cc1cnc[nH]1)C(=O)N[C@@H](CCCCN)C(=O)N/C(=C\CCNC(=N)N)C(=O)O,4 µg/mL,8 µg/mL,3.78,4 µg/mL,4 µg/mL,16 µg/mL,4 µg/mL,16 µg/mL,16 µg/mL,300,4 µg/mL,6.26,4 µg/mL,16 µg/mL,4 µg/mL,4 µg/mL,4 µg/mL,8 µg/mL,4 µg/mL,
N=C(N)NCC/C=C(\NC(=O)[C@H](CCCCN)NC(=O)[C@H](Cc1cnc[nH]1)NC(=O)[C@@H]1CCCN1C(=O)[C@@H](CCCN)NC(=O)CNC(=O)[C@@H](NC(=O)[C@H](CO)NC(=O)[C@@H](N)CCCCN)[C@@H](O)CN)C(=O)N[C@@H](CCCCN)C(=O)NCCCCN,,,,,,,,,,,,< 4.40,> 64 µg/mL,> 64 µg/mL,,,,,,
N=C(N)NCC/C=C(\NC(=O)[C@H](CCCCN)NC(=O)[C@H](Cc1cnc[nH]1)NC(=O)[C@@H]1CCCN1C(=O)[C@@H](CCCN)NC(=O)CNC(=O)[C@@H](N)[C@@H](O)CN)C(=O)N[C@@H](CCCCN)C(=O)NCCCCN,,,,,,,,,,,,< 4.40,> 64 µg/mL,> 64 µg/mL,,,,,,
C[C@H](NC(=O)[C@@H]1CCCN1C(=O)[C@@H](CCCN)NC(=O)CNC(=O)[C@@H](NC(=O)[C@@H](NC(=O)[C@@H](N)CCCCN)[C@@H](O)CN)[C@@H](O)CN)C(=O)N[C@@H](CCCCN)C(=O)N/C(=C\CCNC(=N)N)C(=O)N[C@@H](CCCCN)C(=O)NCCCCN (H-K[Dab(3S-OH)][Dab(3S-OH)]G[dOrn]PAK[ΔZArg]K-{NH(CH2)4NH2}),,,,,,,,,,,,6.41,8 µg/mL,8 µg/mL,,,,,,
CC[C@H](C)CCCCC(=O)N[C@@H](CCN)C(=O)N[C@H](C(=O)N[C@@H](CCN)C(=O)N[C@H]1CCNC(=O)[C@H]([C@@H](C)O)NC(=O)[C@H](CCN)NC(=O)[C@H](CCN)NC(=O)[C@H](CC(C)C)NC(=O)[C@@H](Cc2ccccc2)NC(=O)[C@H](CCN)NC1=O)[C@@H](C)O (X1-[Dab]T[Dab][Dab][Dab][dF]L[Dab][Dab]T; lactam 4-C),0.5 µg/mL,0.5 µg/mL,,0.5 µg/mL,1 µg/mL,0.5 µg/mL,0.5 µg/mL,0.5 µg/mL,0.5 µg/mL,,0.5 µg/mL,,0.5 µg/mL,0.5 µg/mL,1 µg/mL,0.5 µg/mL,0.5 µg/mL,0.5 µg/mL,0.5 µg/mL,
GENTAMICIN,> 64 µg/mL,2 µg/mL,,> 64 µg/mL,> 64 µg/mL,1 µg/mL,0.25 µg/mL,> 64 µg/mL,> 64 µg/mL,,> 64 µg/mL,,,,1 µg/mL,1 µg/mL,> 64 µg/mL,32 µg/mL,16 µg/mL,0.25 µg/mL
